TRPC4 PAM = allosteric potentiators of mouse TRPC4 channel; HEK293 TRPC4beta/mu-opioid, DAMGO EC20, Fluo-4 Ca2+ flux; stronger effect = higher value; B-score at 10 µM; 0.42% of 310,000 active;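 active = B-score of calcium response area above 5 SD of library B-scores, with initial fluorescence ratio within 5 SD of library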
Target sequence (Q9QUQ5 whole entry, looked up): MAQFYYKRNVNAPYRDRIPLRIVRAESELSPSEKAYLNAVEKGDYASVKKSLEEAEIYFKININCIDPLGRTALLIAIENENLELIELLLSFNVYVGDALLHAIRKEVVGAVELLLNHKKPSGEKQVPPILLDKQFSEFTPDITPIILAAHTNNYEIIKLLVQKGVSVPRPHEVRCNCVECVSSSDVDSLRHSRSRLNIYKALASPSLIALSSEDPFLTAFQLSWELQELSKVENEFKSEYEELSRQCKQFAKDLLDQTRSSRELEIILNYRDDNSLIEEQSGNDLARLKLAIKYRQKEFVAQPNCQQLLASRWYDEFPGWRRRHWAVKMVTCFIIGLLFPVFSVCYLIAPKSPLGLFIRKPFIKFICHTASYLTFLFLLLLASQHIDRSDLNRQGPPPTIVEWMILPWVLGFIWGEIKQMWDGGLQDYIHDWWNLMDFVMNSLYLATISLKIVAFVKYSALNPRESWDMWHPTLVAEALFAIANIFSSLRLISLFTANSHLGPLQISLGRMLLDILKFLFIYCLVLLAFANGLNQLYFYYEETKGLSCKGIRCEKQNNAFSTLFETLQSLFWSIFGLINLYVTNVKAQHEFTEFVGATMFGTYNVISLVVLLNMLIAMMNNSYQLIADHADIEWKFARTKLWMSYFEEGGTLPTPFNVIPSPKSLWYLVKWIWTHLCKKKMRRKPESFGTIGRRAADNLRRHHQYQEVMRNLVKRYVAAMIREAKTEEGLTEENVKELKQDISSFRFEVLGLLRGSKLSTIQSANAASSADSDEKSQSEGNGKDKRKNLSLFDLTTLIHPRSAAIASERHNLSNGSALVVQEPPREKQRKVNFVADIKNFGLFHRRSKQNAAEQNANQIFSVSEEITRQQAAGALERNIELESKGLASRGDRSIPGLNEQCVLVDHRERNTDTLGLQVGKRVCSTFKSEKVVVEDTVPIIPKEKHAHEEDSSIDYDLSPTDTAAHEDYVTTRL
TRPC4 act = activators of mouse TRPC4 channel; Q9QUQ5; HEK293 TRPC4beta/mu-opioid, Fluo4 calcium fluorescence; stronger effect = higher value; B-score at 10 µM; 0.49% of 310,000 active;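 active = B-score above 5 SD of library B-scores, and initial fluorescence ratio not above library mean plus 5 SD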;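 note: positive B-score marks a calcium rise read as TRPC4 activation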
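Assay system: HEK293 stable line with TRPC4beta plus mu-opioid receptor; schedule: 45 min room-temperature Fluo4 loading, 110 s read; technique: kinetic Fluo4 calcium fluorescence; evaluation: integrated baseline-normalised fluorescence ratio, converted to per-well B score; controls: buffer (low) and maximal DAMGO (high)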
TRPC6 inh = mouse TRPC6 channel inhibition; Q61143; HEK293-TRPC6, membrane potential dye, ACh-evoked depolarization; stronger effect = lower value; B-score at 10 µM; 1.1% of 310,000 active; AID 2553;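 active = B-score under library mean minus 3 SD, initial fluorescence not abnormally high, positive integrated signal ratio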;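 note: B-score derived from integrated fluorescence ratio over the kinetic read; more negative B-score means stronger inhibition of depolarization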
TRPC4 block = TRPC4 (mouse) channel inhibition. Q9QUQ5. HEK293 TRPC4beta/mu-opioid, DAMGO-evoked Fluo4 calcium flux; stronger effect = lower value. B-score at 10 µM. 0.39% of 300,000 active. AID 2247;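 active = B-score over 3 SD under the library average, no early fluorescence shift, positive overall ratio signal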
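Assay system: TRPC4beta/mu-opioid receptor HEK293 cell line; compound dosing: single concentration per test compound; detection: Fluo4 Ca2+ flux fluorescence; evaluation: per-well B score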
TRPC6 activator = activators of mouse TRPC6 channel. Q61143. HEK293-TRPC6 membrane potential dye fluorescence; stronger effect = higher value. B-score at 10 µM. 0.13% of 310,000 active. AID 2550;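 active = B-score of the integrated fluorescence ratio above library mean plus 3 SD, and starting fluorescence ratio within library mean plus 5 SD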;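 note: higher score means more depolarization so channel activation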
Large screens that a line does not name were inactive. Most compounds without a hit are left out; they make up all but 2.3% or so of the library.

Cc1ccc(CN2CCN(Cc3c(C)nn(-c4ccc(F)cc4)c3C)CC2CCO)o1 (stereo not drawn)	none
O=C(CN1CCN(Cc2ccccc2Cl)CC1)N=Nc1c(O)[nH]c2ccccc12	TRPC4 block -6
NCCC(=O)N1c2ccccc2Sc2ccc(Cl)cc21	none
CCc1ccc2oc(-c3ccc(OC)cc3)cc(=Nc3cccc(C(=O)O)c3)c2c1	none
O=C(Nc1cccc(/C=C/c2ccccn2)c1)c1cc(Cl)ccn1	none
O=C(c1cc2c(ccc3ccccc32)o1)N1CCN(c2ncc(C(F)(F)F)cc2Cl)CC1	TRPC4 act 80
O=C(CNCC1CCCCC1)Nc1ccc(OC(F)(F)F)cc1	TRPC4 act 43
CCCCn1c(N)c(N(CC(C)C)C(=O)C2=NN(c3cc(C)ccc3C)C(=O)CC2)c(=O)[nH]c1=O	none
O=C(N/N=C\c1cc2c(cc1Cl)OCO2)c1cccs1	none
Cc1ccc(SC[C@H](Cc2ccccc2)N2CCN(C)CCC2=O)cc1	TRPC4 act 81 (no result: TRPC4 block)
CCn1c(C)nc2cc(C(=O)N/N=C/c3cccc(O)c3O)ccc21	TRPC4 PAM 77
O=S(=O)(c1ccc(Cl)cc1)N1CCN2CCCC2C1 (stereo not drawn)	TRPC4 PAM 34, TRPC4 act 98
CCN(Cc1ccccc1)S(=O)(=O)c1ccc(C(=O)N(CCCN(C)C)c2nc3ccc(F)cc3s2)cc1	TRPC4 act 63
NS(=O)(=O)c1ccc(CNC(=O)CNC(=O)c2ccc(Br)o2)cc1	none
COCCn1nnnc1C(c1cccc(OC)c1OC)N1CCN(C2CCCCC2)CC1 (stereo not drawn)	TRPC4 block -6
COc1ccc(C(c2nnnn2C2CCCC2)N2CCN(c3ccccc3)CC2)cc1 (stereo not drawn)	TRPC4 block -6
CCC(C)N(C(=O)Cn1nnc2ccccc21)C(C(=O)Nc1ccc(F)cc1)c1cccc(OC)c1 (stereo not drawn)	TRPC6 activator 13.6
Cc1ccc(S(=O)(=O)N2CCC(C(=O)OCC(=O)N(C)CC(=O)Nc3ccc(F)cc3)CC2)cc1C	TRPC4 PAM 79
O=C(NCC(=O)N(c1cccc(F)c1)C(C(=O)NC1CCCC1)c1ccncc1)c1cccs1 (stereo not drawn)	none
CN1CCN(Cc2nc3c(c(=O)[nH]c(=O)n3C)n2CCc2ccccc2)CC1	none
CCNc1ccc(C2(O)C(=O)c3ccccc3C2=O)cc1	none
C=CCn1cc(CN2CCC(C(=O)Nc3cccc(-c4cccc(Cl)c4)c3)CC2)c(C)n1	none
COc1cc(OC)c(C2N(c3ccc(Cl)c(Cl)c3)C(=O)C3CCCN32)cc1OC (stereo not drawn)	none
C#Cc1ccc(CN2CCCC(C(=O)Nc3ccccc3Oc3cccnc3)C2)cc1 (stereo not drawn)	TRPC4 block -6
CCCC(=O)Nc1ccc(C(=O)NNC(=S)NC(=O)c2cccs2)cc1	none
COCCNC(=O)/C(C#N)=C/c1cc(C(C)C)c(OC)cc1C	TRPC4 PAM 17
CSCCC(NC(=O)c1ccco1)C(=O)OC(C)C(=O)NC(=O)NC1CCCCC1 (stereo not drawn)	TRPC4 act 70
C[C@@H](NC(=O)[C@@H]1Cc2ccccc2CN1)C(=O)Nc1ccc2c(c1)OCCO2	none
CC(C)(C)C(=O)NC(=S)NNC(=O)C(c1ccccc1)c1ccccc1	TRPC4 act 304
Brc1ccc(CN2C3=NCCCN3c3ccccc32)cc1	TRPC4 block -7
O=C(Nc1ccc(S(=O)(=O)NCc2ccccc2)cc1)Nc1ccc2c(c1)OCO2	none
COc1ccc(CN(C2CCCCC2C)S(=O)(=O)c2ccc(S(=O)(=O)N(C)C)cc2)cc1OC (stereo not drawn)	TRPC4 PAM 23
CCc1ccc(OC(C)C(=O)Nc2ccc(S(=O)(=O)Nc3nccs3)cc2)cc1 (stereo not drawn)	TRPC4 PAM 12
O=C(O)CCC(=O)N1CCN(c2nc3ccccc3s2)CC1	TRPC4 PAM 20
Cc1ccc(-c2csc(N(CCCN(C)C)C(=O)c3ccco3)n2)cc1	TRPC4 block -6
COc1ccc(C(=O)O)cc1S(=O)(=O)NCCc1ccccn1	none
O=c1onc(-c2ccccc2Cl)n1-c1ccccc1Cl	none
C/C=C(\C)CN1CCC(n2nccc2NC(=O)CCc2ccccc2)CC1	TRPC4 act 46, TRPC4 block -6
O=C(NC(=S)NNC(=O)[C@H]1C[C@@H]1c1ccccc1)c1cccc(F)c1	TRPC4 act 211
COc1ccc(/C=C2/SC(=S)N(CCCC(=O)Nc3ccccc3C(=O)O)C2=O)cc1	TRPC4 block -6
CN1CCN(S(=O)(=O)c2ccc(Br)c3ccccc23)CC1	TRPC4 PAM 49
CCOC(=O)c1c(NC(=O)c2ccco2)sc2c1CCCCC2	none
COc1ccc(CCNC(=O)C2CC=CCC2C(=O)O)cc1 (stereo not drawn)	TRPC4 PAM 12
C/C=C(/C)C(=O)O[C@@H]1c2cc(OC)c(OC)c(OC)c2-c2c(cc3c(c2OC)OCO3)C[C@H](C)[C@]1(C)O	TRPC4 PAM 16 (no result: TRPC4 block)
CCCCN(CC)CCNC(=S)Nc1ccc2nc(N3CCN(C)CC3)cc(C)c2c1	TRPC4 act 66
c1ccc(CN2CCN(c3nc(N4CCOCC4)c4ccccc4n3)CC2)cc1	TRPC6 inh -5.5
COc1cccc(NC(=O)CN(C)C(=O)CN2C(=O)c3ccc([N+](=O)[O-])cc3C2=O)c1	none
Cc1ccc(S(=O)(=O)Nc2ccc(C(=O)N3CCCC3)cc2)cc1	none
Cc1ccc(C2(CCNCc3ccc(N(C)C)cc3)CCOC(C(C)C)C2)cc1 (stereo not drawn)	TRPC4 act 111
Cc1cc(Nc2ccccc2)nc2cc(O)ccc12	TRPC4 block -7
CCN1CCCC1CNCc1cccc(OC)c1OCc1ccc(F)cc1 (stereo not drawn)	TRPC4 act 58
Cc1ccc(C(=O)N/C(=C\c2ccccc2)C(=O)NCc2cccnc2)cc1	none
CN1CCN(S(=O)(=O)c2ccc(Cl)c3ccccc23)CC1	none
Cc1nn(C(=O)c2cccc([N+](=O)[O-])c2)c(C)c1Sc1ccccc1	TRPC4 block -6
CN(C)C(CNC(=O)c1ccc(C(F)(F)F)cc1)c1ccco1 (stereo not drawn)	TRPC4 act 86, TRPC4 block -7
CCCc1ccc(S(=O)(=O)NCC2CCCN2CC)cc1 (stereo not drawn)	none
Fc1ccc(-c2nnc(CN3CCN(c4ncc(C(F)(F)F)cc4Cl)CC3)o2)cc1	TRPC4 act 109
Fc1ccc(-c2cnc3n2CCCCC3)cc1	none
CC1CN(Cc2nc3ccccc3c(=O)[nH]2)CC(C)O1 (stereo not drawn)	none
CCCCn1c(N)c(N(CCOC)C(=O)c2cc(-c3ccc(F)cc3)nc3ccccc23)c(=O)[nH]c1=O	none
O=c1ccc(OCCOc2ccccc2)nn1-c1ccccc1	TRPC4 PAM 17
CCc1ccc2[nH]c(=O)c(C3C(C#N)=C(N)Oc4c3ccc3cccnc43)cc2c1 (stereo not drawn)	TRPC6 inh -5.87

Screening data as filed in PubChem.
